For experiment [1], the target named is T1, Serotonin 2 (5-HT2) receptor (Rattus norvegicus, UniProt P30994+P08909+P14842). In words: Ability to inhibit binding of titreated spiperone to the 5-hydroxytryptamine 2 receptor in rat brain frontal cortex membranes. It counts as cell membranes, Membrane. In outline:
(§1)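 5HT-2 binding in rat frontal cortex membranes with [3H]spiperone as radioligand. Tested at eleven concentrations between 0.1 and 10 000 nM, each in duplicate. IC50 is the concentration that halves specific binding, obtained by curve fitting.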

For experiment [2], the species on record is Rattus norvegicus. In words: Effect on 5HIAA (5-hydroxyindoleacetic acid) concentration in hypothalamus as an index of serotonin turnover in male Wistar rats expressed as percent of control. In kind it is functional. In outline: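 Hypothalamic 5-hydroxyindoleacetic acid in male Wistar rats, used as an index of serotonin turnover. Measured by liquid chromatography with electrochemical detection and expressed as percent of control.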

For experiment [3], the system named is Rattus norvegicus. Nature of the experiment: In vivo serum corticosterone concentration in male Wistar rats after injecting 0.3 mg/kg of compound subcutaneously. It counts as functional, organism-based. Set-up: dose 0.3 mg/kg. In outline:
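Serum corticosterone in male Wistar rats, measured spectrofluorometrically and reported per 100 mL of serum.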

The target of experiment [4] is Serotonin 1 (5-HT1) receptor (Rattus norvegicus, UniProt P28564+P30940+P19327+P28565). In words: Ability to inhibit binding of titreated serotonin to the 5-hydroxytryptamine 1 receptor in rat brain frontal cortex membranes. In kind it is cell membranes, Membrane.
For experiment [5], the target named is T1, Serotonin 2 (5-HT2) receptor. Nature of the experiment: Ability to inhibit binding of titreated spiperone to 5-hydroxytryptamine 2 receptor in rat brain frontal cortex membranes. In kind it is cell membranes, Membrane. In outline: as §1

The text below walks through data of ChEMBL document CHEMBL1124200, “6-substituted 1,3,4,5-tetrahydrobenz[cd]indol-4-amines: potent serotonin agonists” (J Med Chem, 1988).

The IC50 is the midpoint of a concentration-inhibition curve. Low readings indicate greater potency in that assay, high ones weaker potency in that assay.

For the molecule `CCCN(CCC)C1Cc2c[nH]c3ccc(C(N)=O)c(c23)C1` (stereo unspecified), the IC50 worked out at 4817 nM in experiment [1] and 83 nM in experiment [4]. Further, in the experiment listed under Rattus norvegicus [2], the “5-HIAA level, % of control” value turned out to be 61%. The Concentration in the experiment on Rattus norvegicus [3] came to 49 µg 100ml-1.

Regarding `CN(C)C1Cc2c[nH]c3ccc(C(N)=O)c(c23)C1` (stereo unspecified), the concentration for half-maximal inhibition (IC50) in experiment [1] turned out to be 5440 nM; in experiment [4], 390 nM. Further, in the experiment listed under Rattus norvegicus [2], the “5-HIAA level, % of control” value is 99%. This molecule also returned a Concentration in the experiment with Rattus norvegicus [3] of 9 µg 100ml-1.

Turning to `CCCN(CCC)C1Cc2c[nH]c3ccc(Br)c(c23)C1` (stereo unspecified), the figures for the IC50 in experiment [5] and in experiment [4] were 15444 nM and 241 nM, respectively. In addition, the “5-HIAA level, % of control” value in the experiment listed under Rattus norvegicus [2] came to 77%. This molecule also yielded a Concentration with Rattus norvegicus [3] of 13 µg 100ml-1.

`CCCN(CCC)C1Cc2c[nH]c3ccc(C#N)c(c23)C1` (stereo unspecified): the IC50 in experiment [5] is given as 390 nM; in experiment [4] it was 90 nM. For the same molecule, the “5-HIAA level, % of control” value in the experiment listed under Rattus norvegicus [2] is 90%. Also, the Concentration with Rattus norvegicus [3] was 47 µg 100ml-1.

Consider `COc1ccc2[nH]cc3c2c1CC(N(C)C)C3` (stereo unspecified), for which the IC50 in experiment [1] was 1756 nM; in experiment [4], 96 nM. In addition, in the experiment filed under Rattus norvegicus [2], the “5-HIAA level, % of control” value came out at 65%. The same molecule displayed a Concentration with Rattus norvegicus [3] of 41 µg 100ml-1.

As to `CCCN(CCC)C1Cc2cccc3[nH]cc(c23)C1` (stereo unspecified), the IC50 in experiment [5] is 723 nM; in experiment [4] it was 141 nM.

On to `CCCN(CCC)C1Cc2c[nH]c3ccc(OC)c(c23)C1` (stereo unspecified), for which the IC50 was determined as 1179 nM in experiment [1] and 36 nM in experiment [4]. In addition, in the experiment listed under Rattus norvegicus [2], the “5-HIAA level, % of control” value came out at 58%. In addition, in the experiment on Rattus norvegicus [3], the Concentration amounted to 48 µg 100ml-1.
